The RNAGym collection of RNA variant scans (doi:10.1002/anie.201605470)

B1: Osa-1-4 twister ribozyme (parent)
chain: CCGCCUAACACUGCCAAUGCCGGUCCCAAGCCCGGAUAAAAGUGGAGGGGGCGG

Variants of: B1
Experiment: self-cleavage, relative activity (ratio to wild type); higher = more cleavage; co-transcriptional
Summary of the method: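 A DNA template for a 54-nucleotide Oryza sativa twister ribozyme was synthesised with 97 % wild-type base and 1 % of each other base at the 48 positions downstream of the cleavage site. It was transcribed in vitro for 2 h at 37 °C, allowing co-transcriptional self-cleavage, then reverse-transcribed with a template-switching oligonucleotide, PCR-amplified and deep-sequenced. Cleavage status was scored from reads with or without upstream sequence. Relative activity is fraction cleaved normalised to wild type.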

| Variant | self-cleavage |
| --- | --- |
| G44U U12C | 0.43 |
| G44U U12A | 0.11 |
| G44U U12G | 0.15 |
| G45A G53A | 0.09 |
| G45A G53C | 0.05 |
| G45A G53U | 0.07 |
| G45U G53U | 0.05 |
| G45U G53A | 0.07 |
| G45U G53C | 0.03 |
| G45C U24G | 0.01 |
| G45C U24A | 0.04 |
| G45C U24C | 0.02 |
| G44U G48C | 0.07 |
| G44U G48A | 0.06 |
| G44U G48U | 0.07 |
| A46C C11G | 0.03 |
| A46C C11A | 0.04 |
| A46C C11U | 0.05 |
| G45A U24G | 0.02 |
| G45A U24C | 0.05 |
| G45A U24A | 0.03 |

| Variant | self-cleavage |
| --- | --- |
| A46C G47C | 0.02 |
| A46C G47A | 0.04 |
| A46C G47U | 0.04 |
| A46C C15U | 0.04 |
| A46C C15A | 0.03 |
| A46C C15G | 0.04 |
| A46G C20G | 0.04 |
| A46G C20A | 0.09 |
| A46G C20U | 0.07 |
| A46G C25A | 0.02 |
| A46G C25G | 0.02 |
| A46G C25U | 0.05 |
| G45U G47C | 0.04 |
| G45U G47U | 0.06 |
| G45U G47A | 0.04 |
| G44U U18G | 0.64 |
| G44U U18C | 0.69 |
| G44U U18A | 0.83 |
| A46C G13U | 0.01 |
| A46C G13A | 0.02 |
| A46C G13C | 0.01 |

| Variant | self-cleavage |
| --- | --- |
| G44C G53A | 0.81 |
| G44C G53U | 0.38 |
| G44C G53C | 0.09 |
| G44C G47U | 0.16 |
| G44C G47A | 0.19 |
| G44C G47C | 0.11 |
| A46C G35A | 0.06 |
| A46C G35U | 0.05 |
| A46C G35C | 0.04 |
| G45U U12C | 0.06 |
| G45U U12G | 0.07 |
| G45U U12A | 0.06 |
| G45A G48A | 0.06 |
| G45A G48U | 0.05 |
| G45A G48C | 0.04 |
| A46C A8U | 0.03 |
| A46C A8G | 0.02 |
| A46C A8C | 0.03 |
| A46C G45A | 0.05 |
| A46C G45U | 0.02 |
| A46C G45C | 0.03 |

| Variant | self-cleavage |
| --- | --- |
| G44U G54A | 0.88 |
| G44U G54C | 0.92 |
| G44U G54U | 0.9 |
| G44U G50U | 0.97 |
| G44U G50A | 0.58 |
| G44U G50C | 0.83 |
| G44C | 0.98 |
| G44U | 0.93 |
| A46C G34C | 0.05 |
| A46C G34A | 0.06 |
| A46C G34U | 0.04 |
| G45C U43A | 0.06 |
| G45C U43C | 0.06 |
| G45C U43G | 0.04 |
| A46C G53C | 0.04 |
| A46C G53U | 0.08 |
| A46C G53A | 0.07 |
| G44C U24A | 0.2 |
| G44C U24C | 0.2 |
| G44C U24G | 0.01 |
